Assay outcomes: PubChem BioAssay, several laboratories
Rows were chosen to be rich in hits. Some 2.5% of all compounds tested hit in one or more screens of this group.
Arrestin-AP2 inh: inhibitors of beta-arrestin/AP2 binding, primary screen, biochemical, GPCR trafficking, flow cytometry. 340,000 tested, 0.31% active. AID 504490, 2011. FITC-arrestin peptide / GST-AP2 beads; AP2 beta2 appendage carries R879A mutation. inhibition, % at 10 µM. beta-arrestin 1 C-terminal peptide binding to AP2 beta2-adaptin appendage (human);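 active = inhibition above a set limit, near 3 SD of compounds lacking own fluorescence, cut at about 54% in these data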;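 note: plate controls were DMSO wells for no effect and 5 µM unlabelled arrestin peptide for full effect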
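test system = AP2 appendage R879A on GSH beads | buffer or medium = PBS plus Tween 20 (0.05%) and BSA (0.1%) | incubation = 12 min plus 1 h, RT | detection = bead flow cytometry, FITC channel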
MBD2 DNA inh: inhibitors of MBD2 binding to methylated DNA, primary screen, biochemical, TR-FRET, DNA-binding domain, human; Methyl-CpG-binding domain protein 2 (Homo sapiens), Q9UBB5; MBD2 binding to methylated oligonucleotide; inhibition, % at 4.4 µM; 370,000 tested, 0.31% active; in the data active = inhibition above about 13%
Rin1-Abl PPI inh: inhibitors of Rin1-Abl protein binding, primary screen, biochemical, TR-FRET | Tyrosine-protein kinase ABL1 (Homo sapiens) + Ras and Rab interactor 1 (Homo sapiens), … | inhibition, % at 7.35 µM | 360,000 tested, 0.4% active; in the data active = inhibition above about 5%, passing the limit was not always enough
ABHD5-PLIN5 inh: ABHD5-PLIN5 interaction inhibitors, primary screen, cell lysate, split luciferase complementation, luminescence; Perilipin-5 (Homo sapiens) + 1-acylglycerol-3-phosphate O-acyltransferase ABHD5 (Homo …; Split G. princeps luciferase complementation, 4 h; inhibition, % at 4 µM; 360,000 tested, 0.78% active; AID 602281, 2012;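 active = inhibition above the mean inhibition across every tested compound plus 3 SD, cut at about 22% in these data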;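 note: 0% = DMSO only wells and the 100% control is not disclosed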
Beta2AR agonist: beta2AR agonists driving receptor internalization, primary screen, cell-based, FAP fluorogen, flow cytometry; Beta-2 adrenergic receptor (Homo sapiens), P07550; Am2.2-beta2AR cells; response, % (concentration not given with the values); 340,000 tested, 0.43% active; AID 504454, 2011;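 active = response above a set limit, near 3 SD of response in nonfluorescent compounds, cut at about 42% in these data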
UHRF1 binding: UHRF1 methylated DNA binding inhibitors, primary screen, counter-screen for MBD2 inhibitor project, biochemical, TR-FRET, human UHRF1, single concentration; 370,000 tested, 0.75% active; E3 ubiquitin-protein ligase UHRF1 (Homo sapiens), Q96T88; UHRF1 binding to methylated oligo; inhibition, % at 4.4 µM; in the data active = inhibition above about 21%;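 note: UHRF1 SRA domain binding a hemimethylated CpG hairpin DNA probe; 0% = median of test compound wells and 100% = reference inhibitor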
Rin1 Abl conf: Rin1-Abl binding inhibitor retest, confirmation, biochemical, TR-FRET; 1,300 tested, 49% active; inhibition, % at 7.35 µM; purified proteins; shares compounds with Rin1-Abl PPI inh
GFP quench: GFP fluorescence inhibitors and quenchers, artefact control for Rin1-Abl interaction inhibitor project, biochemical | shares compounds with Rin1-Abl PPI inh | inhibitors/quenchers counterscreen | inhibition, % at 6.75 µM | 1,300 tested, 8.5% active | AID 602125, 2011;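 note: ABL1-eGFP fusion protein alone without its partner RIN1-SBP; 0% = protein with vehicle and 100% = wells lacking protein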
GFP quench dose: GFP fluorescence inhibitors and quenchers, dose response, artefact control for Rin1-Abl interaction inhibitor project, biochemical | 230 tested, under 10 active | shares compounds with Rin1-Abl PPI inh | GFP fluorescence interference/quenching counterscreen | IC50, µM | AID 602182, 2012; call rule not given here;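 note: ABL1-eGFP fusion protein alone without its RIN1 binding partner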
ABHD5-PLIN5 conf: ABHD5-PLIN5 interaction inhibitors, confirmation, biochemical, luminescence; AID 651612, 2012; inhibition, % at 4 µM; shares compounds with ABHD5-PLIN5 inh; 2,200 tested, 67% active; in the data active = inhibition above about 23%;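 note: 0% = DMSO vehicle wells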
HNF4 counter: HNF4 dimerization inhibitors, counter-screen for ABHD5-PLIN5 interaction inhibitor project, biochemical, split-luciferase complementation, luminescence; shares compounds with ABHD5-PLIN5 inh; inhibition, % at 4 µM; 2,200 tested, 77% active; AID 651674, 2012;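 active = mean inhibition across replicate wells exceeding the computed hit threshold, cut at about 13% in these data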;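 note: light from luciferase halves that rejoin when HNF4 fusion proteins dimerize; 0% = DMSO only wells and the 100% control is not given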
UHRF1 ctr MBD2: UHRF1 methylated DNA binding inhibitors, counter-screen for MBD2 inhibitor project, biochemical, TR-FRET, human UHRF1; shares compounds with MBD2 DNA inh; UHRF1 binding to methylated oligonucleotide; inhibition, % at 4.4 µM; 1,000 tested, 25% active; in the data active = inhibition above about 21%;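 note: UHRF1 SRA domain binding a labeled hemimethylated CpG hairpin DNA; 0% = vehicle only and 100% = reference inhibitor with vehicle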
MBD2 confirm: inhibitors of MBD2 binding to methylated DNA, confirmation, biochemical, TR-FRET, DNA-binding domain, human | shares compounds with MBD2 DNA inh | 1,000 tested, 26% active | inhibition, % at 4.4 µM | TR-FRET MBD2-DBD binding to methylated oligonucleotide; in the data active = inhibition above about 14%
* = called active by the depositor; x = not tested or not shown. Cut-off read from the data, not from the text of the source, unless noted: active = inhibition above about 6.5%; inactive = the rest.

SMILES	Arrestin-AP2 inh	MBD2 DNA inh	Rin1-Abl PPI inh	ABHD5-PLIN5 inh	Beta2AR agonist	UHRF1 binding	ABHD5-PLIN5 conf	HNF4 counter	others
COC(=O)C[C@]1(C(=O)OC)CN(C#N)N(c2ccc(Cl)cc2)C12c1ccccc1-c1ccccc12	22.5	10.3	3.8	78.3*	15.8	5.7	97.6*	97.0*
CN(C)[C@@H]1C(=O)C(C(N)=O)=C(O)[C@@]2(O)C(=O)C3=C(O)c4c(O)cccc4[C@@](C)(O)C3[C@H](O)C12 (stereo not given in full)	4.9	19.1*	18.8*	3.0	-10.4	62.2*	x	x	Rin1 Abl conf=1.9;GFP quench=0.2;UHRF1 ctr MBD2=9.2;MBD2 confirm=0.5
C[C@]12CCC3C(CC[C@H]4C[C@H](O)CC[C@]34C)C1C[C@H](O)[C@@H]2O (stereo not given in full)	2.4	-0.1	-1.1	1.0	14.2	4.3	x	x
COc1ccc(CN2Cc3cnnn3-c3ccccc3C2C#N)cc1 (stereo not given)	23.8	-1.1	-0.2	58.3*	21.0	0.2	91.4*	88.9*
COc1ccc(/C=C/C(=O)NC(=S)N2C[C@H]3C[C@H](C2)c2cccc(=O)n2C3)cc1OC	-4.9	-2.6	-5.9	-8.8	-5.7	-2.2	x	x
CCC(C)NC(=O)c1c(N)n(Cc2ccc3c(c2)OCO3)c2nc3ccccc3nc12 (stereo not given)	2.2	-4.6	8.5*	-41.0	23.0	-7.8	x	x	Rin1 Abl conf=0.4;GFP quench=0.2
COc1ccc2c3c1OC1C(=O)CC[C@@]4(O)[C@@H](C2)N(C)CC[C@]314 (stereo not given in full)	6.7	-0.3	2.8	18.6	7.5	-3.1	x	x
C=CCn1c(O)c(C(C)=NCc2ccc3c(c2)OCO3)c(=O)[nH]c1=O	-1.9	1.7	-0.9	-4.6	5.0	0.3	x	x
C=C1C(=O)OC2CC3(C)OC3C3OC3C3=CC(OC3=O)C12 (stereo not given)	x	-0.7	1.4	99.6*	x	-4.8	101.0*	110.6*
COC(=O)[C@@H]1[C@@H](C(=O)OC)C2(c3ccccc3-c3ccccc32)N(c2ccc(Cl)cc2)N1C#N	23.7	1.3	1.0	77.7*	24.6	4.5	97.3*	96.5*
Cc1ccc(N2C(=O)NC(=O)/C(=C\c3cn(CC(=O)O)c4ccccc34)C2=O)cc1	4.4	-5.8	2.5	26.7*	5.4	-0.1	25.0*	18.9*
CCN(CC)P(=O)(c1n(CC)cc[n+]1CC)N(CC)CC	20.4	-1.3	0.8	15.4	9.3	6.1	x	x
Cn1ncnc2c(=O)n(C)c(=O)nc1-2	1.2	x	29.2*	-28.9	53.1*	x	x	x	Rin1 Abl conf=47.9*;GFP quench=1.1;GFP quench dose=>67.5
C=CCn1cc(C=C2C(=O)N(C)C(=O)N(C)C2=O)c2ccccc21	-21.0	-0.4	-1.1	23.3*	0.6	-1.4	6.9	4.9
Cc1ccc(N2C(=O)NC(=O)/C(=C\c3cnc(-c4ccccc4)nc3)C2=O)cc1	5.7	0.6	-1.5	30.4*	3.1	-2.0	86.5*	92.2*
O=C(O)Cn1cc(/C=C2\C(=O)NC(=O)N(c3ccc(Br)cc3)C2=O)c2ccccc21	31.7	6.1	-2.1	21.5	4.7	0.9	x	x
O=S(=O)(c1cccc(C(F)(F)F)c1)N1Cc2ccccc2-n2nncc2C1	x	-5.7	-1.5	-8.8	x	-1.4	x	x
O=C1NC(=O)C(=Cc2ccc(-c3ccccc3[N+](=O)[O-])o2)C(=O)N1	23.9	-5.4	2.6	10.3	-7.7	-3.1	x	x
CO[C@H]1[C@@H](OC)CC(OC2OC(CO)C(O)C(O)C2O)/C(=C\C#N)[C@@H]1O (stereo not given in full)	16.4	-1.1	-1.5	0.7	2.0	6.1	x	x
COC(=O)Cn1cc(/C=C2\C(=O)NC(=O)N(c3ccccc3)C2=O)c2ccccc21	-0.1	-1.0	-1.5	24.3*	26.5	-1.1	43.6*	37.9*
COC(=O)C1=C(c2cc3ccccc3o2)C[C@@H]2CC[C@H]1N2C(=O)NCc1ccco1	10.2	-3.0	-3.6	23.3*	1.3	-2.4	7.9	10.8
CSc1ncc(/C=C2/C(=O)NC(=O)N(c3ccc(Cl)cc3)C2=O)cn1	9.1	-0.2	0.8	41.5*	-0.4	0.5	78.1*	90.6*
CC[C@H](OC(C)=O)C(C[C@H](C)N(C)C)(c1ccccc1)c1ccccc1	9.5	2.3	6.8*	8.4	-0.1	-2.4	x	x	Rin1 Abl conf=8.4*;GFP quench=2.0
O=c1c2ccccc2nc(CSc2ncnc3nc[nH]c23)n1-c1ccccc1	6.8	-0.7	7.6*	1.8	0.6	1.3	x	x	Rin1 Abl conf=-0.6;GFP quench=-0.8
O=C(O)CCn1cc(C=C2C(=O)NC(=S)NC2=O)c(-c2cccc(Cl)c2)n1	4.5	-4.5	2.0	7.5	2.5	2.0	x	x
CC(C)CN1Cc2cc(-c3cccc(F)c3)ccc2-n2nncc2C1	x	1.5	-1.2	6.7	x	1.9	x	x
